Source: ChEMBL document CHEMBL1140131, “Synthesis and in vitro evaluation of 5-[(18)f]fluoroalkyl pyrimidine nucleosides for molecular imaging of herpes simplex virus type 1 thymidine kinase reporter gene expression” (J Med Chem, 2008)
pIC50: −log10 of the molar value.

Experiments:
[1] = tested on: RG2; experiment: Cellular uptake in RG2 cells assessed per 10^6 cells at 0.2 MBq after 2 hrs; format: ADME, cell-based; conditions: rat, rg2, 2 h
In short: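 Wild-type RG2 rat glioma monolayers (5 × 10^5 cells/well, 24 h growth) were incubated at 37 °C in 0.5 mL serum-free medium with about 0.2 MBq (5 μCi) of 18F-labelled nucleoside (SA 18.5–925 GBq/μmol). After 2 h they were washed with cold PBS, trypsinized and viable cells counted by trypan blue. Gamma counts (400–1600 keV) were normalized to viable cell number and to total activity, expressed as % per 10^6 cells. Three or more experiments, each in duplicate.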

[2] = tested on: RG2; experiment: Selectivity index, ratio of cellular uptake in HSV1-tk gene overexpressing RG2TK+ cells to cellular uptake in RG2 cells; format: functional, Rattus norvegicus
In short: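 Tracer uptake measured in parallel in HSV1-tk-transduced RG2TK+ and wild-type RG2 glioma cells: 37 °C, serum-free medium, ~0.2 MBq 18F-tracer. Activity was gamma counted and normalized to viable cells and dose. The index is the average ratio of accumulation in RG2TK+ to accumulation in RG2.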

[3] = Lipophilicity, log P at pH 7.4; format: physicochemical; conditions: buffer
In short: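 Radiolabelled nucleoside (20 μL in water) was partitioned between 3 g 1-octanol and 3 g 0.1 M NaH2PO4 buffer, pH 7.4. The mixture was vortexed 3 min at room temperature, then centrifuged 5 min. Weighed 0.5 g samples of each layer were gamma counted, and the octanol layer was repartitioned until values were consistent. log P was taken as the log of the ratio of cpm/g octanol to cpm/g buffer. Triplicate, repeated three times.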

[4] = Cellular uptake in HSV1-tk gene overexpressing RG2TK+ cells assessed per 10^6 cells at 0.2 MBq after 2 hrs; format: ADME; conditions: rat
In short: (§1)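 RG2 rat glioma cells transduced with HSV1-tk (kept in G418 250 mg/L), 5 × 10^5 cells/well, grown 24 h, then incubated at 37 °C in serum-free medium with ~0.02 MBq [125I]FIAU or ~0.2 MBq 18F-tracer. Sampled at 5–120 min. After cold PBS washes and trypsinization, cell-bound activity was gamma counted and normalized to viable (trypan blue) cells and to total dose. Mean ± S.D., ≥3 experiments in duplicate.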

[5] = tested on: RG2; experiment: Cytotoxicity against RG2 cells after 72 hrs by MTT assay; format: cell-based; conditions: rat, rg2, 72 h
In short: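 RG2 cells were seeded at 1.5 × 10^3/well, left overnight, then exposed to drug at 0.001–1000 μmol/L in culture medium, in quadruplicate, for 72 h at 37 °C. MTT (1 mg/mL) was added for 3 h and the formazan dissolved in DMSO. Absorbance was read at 490 nm with a 650 nm reference, blank subtracted, and growth given as % of untreated control. CC50 was taken as mean of three experiments.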

[6] = Inhibition of [125I]FIAU uptake in RG2TK+ cells overexpressing HSV1-tk gene; format: functional, cell-based; conditions: Rattus norvegicus
In short: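 HSV1-tk-expressing RG2TK+ glioma cells incubated 2 h with [125I]FIAU plus inhibitor at 0–300 μM. Cell-associated radioactivity measured. IC50 is the concentration giving 50% inhibition of [125I]FIAU uptake; mean ± S.D. of at least three experiments in duplicate.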

[7] = Cytotoxicity against HSV1-tk gene overexpressing RG2TK+ cells after 72 hrs by MTT assay; format: cell-based; conditions: rat
In short: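 RG2TK+ cells (HSV1-tk-transduced rat glioma) seeded at 1.5 × 10^3 cells/well overnight, then exposed to drug at 0.001–1000 μmol/L in quadruplicate for 72 h at 37 °C. MTT (1 mg/mL) added for 3 h; formazan dissolved in DMSO and read at 490 nm (650 nm reference). Blanks subtracted; growth given as % of untreated control. CC50 reported as mean ± S.E.M. of three experiments in duplicate.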

[8] = tested on: RG2; experiment: Cellular uptake in RG2 cells assessed per 10^6 cells at 0.02 MBq after 2 hrs; format: ADME, cell-based; conditions: rat, rg2, 2 h
In short: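 Wild-type RG2 rat glioma monolayers (5 × 10^5 cells/well, grown 24 h at 37 °C in DMEM, 10% FBS) washed with warm PBS, then incubated at 37 °C in 0.5 mL serum-free medium with about 0.02 MBq [125I]FIAU (SA 2,200 Ci/mmol). After 2 h, cells were washed with cold PBS, trypsinized and counted for viability by trypan blue. Cell-associated gamma counts were normalized to viable cells and to activity added, given as % per 10^6 cells. Three or more experiments, each in duplicate.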

[9] = Cellular uptake in HSV1-tk gene overexpressing RG2TK+ cells assessed per 10^6 cells at 0.02 MBq after 2 hrs; format: ADME; conditions: rat; in short: as §1

SMILES	Drug uptake [1] [%]	Ratio [2]	logD [3]	Drug uptake [4] [%]	CC50 [5] [µM]	pIC50 [6]	CC50 [7] [µM]	other results
O=c1[nH]c(=O)n([C@H]2C[C@H](O)[C@@H](CO)O2)cc1CCCC[18F]	0.59	14.9	-0.24	8.4				
O=c1[nH]c(=O)n([C@@H]2O[C@H](CO)[C@@H](O)[C@@H]2F)cc1CCC[18F]	0.38	5	-0.12	1.9				
O=c1[nH]c(=O)n([C@@H]2O[C@H](CO)[C@@H](O)[C@@H]2F)cc1CCCCC[18F]	0.24	5.5	0.74	1.2				
O=c1[nH]c(=O)n([C@@H]2O[C@H](CO)[C@@H](O)[C@@H]2F)cc1CCCF					121	4.29	209	
O=c1[nH]c(=O)n([C@@H]2O[C@H](CO)[C@@H](O)[C@@H]2F)cc1CCCCF					355	4.64	346	
O=c1[nH]c(=O)n([C@@H]2O[C@H](CO)[C@@H](O)[C@@H]2F)cc1[125I]		9.9	0.05					Drug uptake [8]: 3.4%; Drug uptake [9]: 29.4%
O=c1[nH]c(=O)n([C@H]2C[C@H](O)[C@@H](CO)O2)cc1CCCF					> 450	5.12	> 1000	
O=c1[nH]c(=O)n([C@H]2C[C@H](O)[C@@H](CO)O2)cc1CCCCF					> 800	4.46	> 800	
O=c1[nH]c(=O)n([C@H]2C[C@H](O)[C@@H](CO)O2)cc1CCCCC[18F]	0.23	19.9	0.23	4.4				
O=c1[nH]c(=O)n([C@H]2C[C@H](O)[C@@H](CO)O2)cc1CCC[18F]	0.41	20.5	-0.57	8.2				
O=c1[nH]c(=O)n([C@@H]2O[C@H](CO)[C@@H](O)[C@H]2F)cc1/C=C/[123I]			1.22					
O=c1[nH]c(=O)n([C@@H]2O[C@H](CO)[C@@H](O)[C@@H]2F)cc1CCCCCF					> 1000	4.64	375	
O=c1[nH]c(=O)n([C@@H]2O[C@H](CO)[C@@H](O)[C@@H]2F)cc1/C=C/[123I]			1.24					
O=c1[nH]c(=O)n([C@@H]2O[C@H](CO)[C@@H](O)[C@@H]2F)cc1CCCC[18F]	0.66	7.8	0.27	3.7				
O=c1[nH]c(=O)n([C@H]2C[C@H](O)[C@@H](CO)O2)cc1CCCCCF					> 750	4.43	> 650	
O=c1[nH]c(=O)n([C@@H]2O[C@H](CO)[C@@H](O)[C@@H]2F)cc1I [FIALURIDINE]					80	6.15	0.79	
Nc1nc(O)c2ncn(COC(CO)CO)c2n1 [GANCICLOVIR]					377		5.86	
